Source: PubChem BioAssay
MC4R antagonist – MC4R antagonists of cAMP signaling, primary screen, cell-based, TR-FRET, antagonist arm of biased-ligand search | Melanocortin receptor 4 (Homo sapiens), P32245 | MC4R-expressing cells, MTII-stimulated cAMP, LANCE TR-FRET | inhibition, % at 6.5 µM | 360,000 tested, 0.48% active;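 active means inhibition above its plate's cutoff, the mean of tested wells on that plate plus 3 SD, cut at about 29% in these data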;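 further: 0% = Melanotan II alone and 100% = Melanotan II plus saturating MCL0020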
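System – human MC4R-expressing U2OS cells · Also added – Melanotan II · Dosing – one concentration, 6.5 µM nominal · Timing – 30-min compound, 1-h challenge, 1-h detection, room temperature · Measured by – Eu-cAMP/anti-cAMP TR-FRET, emission 671 nm · Replicates – singlicate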
MC4R barr agon – MC4R agonists recruiting beta-arrestin, primary screen, cell-based, luminescence, agonist arm of biased-ligand search; 360,000 tested, 0.98% active; activation, % at 8.9 µM; U2OS MC4R beta-arrestin complementation; percent of melanotan II response, DMSO zero;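 active means activation above a per-plate cutoff, the mean activation of sample wells on that plate plus 3 SD, cut at about 8% in these data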
NOD2-RIPK2 inh – NOD2-RIPK2 binding disruptors in cells, primary screen, fluorescence, CHO cells, BLA complementation. Receptor-interacting serine/threonine-protein kinase 2 (Homo sapiens), O43353. CCF4 ratio. inhibition, % at 4.98 µM. 360,000 tested, 0.38% active. AID 624267, 2012; in the data active means inhibition above about 21%;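 further: 0% = vehicle only and 100% = reference blocker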
MIN6 prolif – inducers of MIN6 beta-cell proliferation, primary screen, ATP luminescence, uHTS. 330,000 tested, 0.29% active. MIN6 cells proliferation, ATPlite luminescence, 48 h; cells starved in 0.2% serum; 100% = growth in 10% serum. proliferation, % at 10 µM;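 active means compounds whose signal lies at least 3.5 SD above the mean of all wells on their plate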;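 further: 0% = DMSO-treated cells in low-serum medium and 100% = 10% serum control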
TLR9-MyD88 block – inhibitors of TLR9-MyD88 association in cells, primary screen, cell-based, CHO, BLA complementation, fluorescence; AID 504734, 2011; CCF4 FRET ratio; inhibition, % at 4.98 µM; Toll-like receptor 9 (Homo sapiens) + Myeloid differentiation primary response protein …; 340,000 tested, 0.21% active;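 active means inhibition above the mean over all tested compounds plus 3 SD, cut at about 21% in these data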;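 further: 0% = DMSO only wells and 100% = clavulanate BLA inhibitor control wells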
Target sequence (Q99836 whole entry, looked up): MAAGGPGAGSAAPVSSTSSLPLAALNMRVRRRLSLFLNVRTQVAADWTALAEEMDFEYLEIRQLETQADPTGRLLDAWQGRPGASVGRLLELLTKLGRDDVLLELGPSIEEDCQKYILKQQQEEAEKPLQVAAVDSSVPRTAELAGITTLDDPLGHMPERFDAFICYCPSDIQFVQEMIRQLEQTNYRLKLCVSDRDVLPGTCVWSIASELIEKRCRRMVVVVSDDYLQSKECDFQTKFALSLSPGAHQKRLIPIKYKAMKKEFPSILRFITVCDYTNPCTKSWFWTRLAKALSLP
Target sequence (Q9NR96 whole entry, looked up): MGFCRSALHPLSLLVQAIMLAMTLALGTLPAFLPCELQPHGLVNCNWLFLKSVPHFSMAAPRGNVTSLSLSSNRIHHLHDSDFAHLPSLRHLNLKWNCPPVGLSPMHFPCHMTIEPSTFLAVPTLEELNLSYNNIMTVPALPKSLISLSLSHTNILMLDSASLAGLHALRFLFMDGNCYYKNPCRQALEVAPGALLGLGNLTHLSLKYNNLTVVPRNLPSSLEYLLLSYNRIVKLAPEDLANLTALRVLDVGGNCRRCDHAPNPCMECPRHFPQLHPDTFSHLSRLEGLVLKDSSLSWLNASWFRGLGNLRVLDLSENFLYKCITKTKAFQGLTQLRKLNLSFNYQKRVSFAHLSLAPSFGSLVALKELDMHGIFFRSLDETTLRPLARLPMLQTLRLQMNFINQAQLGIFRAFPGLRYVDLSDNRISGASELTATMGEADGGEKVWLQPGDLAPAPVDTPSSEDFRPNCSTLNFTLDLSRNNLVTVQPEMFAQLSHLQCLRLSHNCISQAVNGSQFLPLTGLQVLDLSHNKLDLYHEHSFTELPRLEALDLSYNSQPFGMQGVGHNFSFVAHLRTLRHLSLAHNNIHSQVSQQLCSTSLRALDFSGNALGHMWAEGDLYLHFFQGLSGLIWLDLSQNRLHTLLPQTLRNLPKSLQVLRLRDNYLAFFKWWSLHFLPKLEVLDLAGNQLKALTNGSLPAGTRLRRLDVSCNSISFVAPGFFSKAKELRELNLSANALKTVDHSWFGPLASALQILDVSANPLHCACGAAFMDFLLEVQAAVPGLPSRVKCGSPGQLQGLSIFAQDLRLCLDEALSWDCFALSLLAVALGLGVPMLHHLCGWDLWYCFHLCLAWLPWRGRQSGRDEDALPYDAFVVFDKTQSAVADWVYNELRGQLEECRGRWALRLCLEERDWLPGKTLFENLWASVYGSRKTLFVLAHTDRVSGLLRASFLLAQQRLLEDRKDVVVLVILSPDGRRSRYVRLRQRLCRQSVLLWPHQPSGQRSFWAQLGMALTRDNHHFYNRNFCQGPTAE
TLR4 MyD88 comp – inhibitors of TLR4-MyD88 association in cells, primary screen, cell-based, HeLa CL3-4, BLA complementation, FRET ratio | HeLa CL3-4 TLR4/MyD88 BLA complementation | inhibition, % at 8.4 µM | Toll-like receptor 4 (Homo sapiens) + Myeloid differentiation primary response protein … | AID 861, 2007 | 200,000 tested, 0.18% active; in the data active means inhibition above about 25%;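 further: 0% = vehicle and 100% = reference inhibitor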
MC4R barr conf – MC4R beta-arrestin agonists, retest, confirmation, cell-based, luminescence, U2OS; shares compounds with MC4R barr agon; U2OS MC4R beta-arrestin recruitment; scaled DMSO 0%, Melanotan II 100%; activation, % at 8.9 µM; 2,400 tested, 31% active;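 active means mean activation across replicates above the hit cutoff set in the earlier primary screen, cut at about 8% in these data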
MOR DOR agonist – agonists of MOR-DOR heterodimerization, counter-screen for MC4R biased agonist project, cell-based, luminescence | shares compounds with MC4R barr agon | U2OS PathHunter beta-arrestin, beta-gal luminescence; percent of deltorphin B response, DMSO zero | activation, % at 9.2 µM | 2,400 tested, 5.8% active;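 active means mean activation across replicates exceeds the hit threshold derived in the earlier primary screen, cut at about 18% in these data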;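 further: 100% = deltorphin B at 0.9 µM final and 0% = DMSO alone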
An asterisk follows results filed as active; nt = no result shown; ! = not confirmed by another sample. An excerpt weighted towards active compounds, which were near 2.1% of everything screened.

SMILES	MC4R antagonist	MC4R barr agon	NOD2-RIPK2 inh	MIN6 prolif	TLR9-MyD88 block	TLR4 MyD88 comp	MC4R barr conf	MOR DOR agonist
O=C(COC(=O)/C=C/c1cccc(Cl)c1)NC(=O)NCc1ccccc1	1	11*	2	4	-2	nt	3	5
CC(C)CC1CC(C)(c2csc(NNC(=O)c3ccccc3)n2)OC1=O (configuration not stated)	7	-3	2	-4	-12	-7	nt	nt
COc1ccccc1C(=O)NCC(=O)OCC(=O)Nc1cccc(S(=O)(=O)N(C)C)c1	21	0	-10	0	-2	0	nt	nt
Cc1ccc(S(=O)(=O)N2CCCN(S(=O)(=O)c3ccc(C(F)(F)F)cc3)CC2)cc1	-12	28*	-2	-3	-4	0	14*	30*
CC(C)c1ccc(/C=C/C(=O)Nc2nc3ccc([N+](=O)[O-])cc3s2)cc1	2	22*	-4	-5	-4	9	5	4
Cc1ccc(OCC(O)CNC2CCCC2)c(C)c1 (configuration not stated)	-2	-1	4	-2	8	nt	nt	nt
CN(Cc1ccc(Cl)cc1Cl)C(=O)C1CSC2(C)CCC(=O)N12 (configuration not stated)	6	0	0	nt	-4	nt	nt	nt
CC(=O)N(c1ccc(Cl)cc1)c1cn(C(C)=O)c2ccccc12	7	-2	-22	2	-8	17	nt	nt
Cc1ccccc1OCC(O)CNC1CCC(NCC(O)COc2ccccc2C)CC1 (configuration not stated)	6	11*	16	-5	-1	nt	38*	35*
COc1ccc(-c2cc(C#N)nc(Oc3ccc(Cl)cc3)n2)cc1	2	11*	-1	-2	-6	-8	2	3
CCNC(=O)C1(C)CCN(C(=O)c2cccnc2SC)C1 (configuration not stated)	4	0	-3	nt	nt	nt	nt	nt
COc1cccc(N2CCN(CC(=O)N3CCN(S(=O)(=O)c4ccc(Cl)cc4)CC3)CC2)c1	-1	0	3	-2	-4	nt	nt	nt
C=CC[C@H](CC(=O)N[C@H](CO)Cc1ccccc1)C(=O)N[C@H](COC(=O)[C@H](CC=C)CC(=O)OC(C)(C)C)Cc1c[nH]c2ccccc12	8	22*	12	-5	-6	nt	1	3
Cc1c(CCOC(=O)c2ccc(Cl)cc2Cl)sc[n+]1CC(=O)c1ccc(Br)cc1	8	28*	6	-6	-5	nt	23*	23*
O=C(COC(=O)/C=C/c1ccc([N+](=O)[O-])cc1)NC(=O)NC1CCCCC1	-3	19*	1	0	-6	nt	7	13
Cc1ccc(S(=O)(=O)Nc2ccccc2-c2ccccc2NS(=O)(=O)c2ccc(C)cc2)cc1	7	2	-1	-5	3	4	nt	nt
COc1ccc(-c2cnc3c(NC(C)=O)cc(-c4ccccc4OC)cn23)cc1OC	-28	22*	1	nt	nt	nt	25*	2
O=C(/C=C/c1cccc(F)c1)OCC(=O)N1CCc2ccccc21	8	28*	6	-4	-7	nt	0	3
COc1ccc(NC(=O)N[C@H]2CC[C@@H](CC(=O)NC3CCC3)O[C@@H]2CO)cc1	nt	nt	-7	nt	nt	nt	nt	nt
